In ChEMBL document CHEMBL1122232, “Quantitative structure-inotropy relationship applied to substituted grayanotoxins” (J Med Chem, 1983):

What was measured:
[1] = Lethal dose in guinea pig; assay type: toxicity, organism-based, Cavia porcellus; details: in vivo
Procedure, shortened: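 Male Hartley guinea pigs of about 350 g. LD50 determined by the up-and-down method.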

Cavia porcellus = species: Cavia porcellus; assay: Positive inotropic effect was determined by measuring force of contraction of papillary muscle in guinea pig at a driving rate of 1.0 Hz; assay type: functional, Muscle tissue
Procedure, shortened: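 Isolated guinea pig papillary muscle paced at 1.0 Hz in Krebs-Henseleit solution (Ca2+ 3.2 mM, 30 °C). Compounds added cumulatively to the bath every 20 min. Contraction force recorded on oscillographic paper. pD2 = molar concentration giving 50% of maximum positive inotropic effect, read from concentration-response curves in five to six muscles; mean reported.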

SMILES	LD50 [1] [mg/kg]	pD2 (Cavia porcellus)
CCCCCC(=O)O[C@@H]1C2CCC3[C@@](C)(O)C4CC(O)C(C)(C)C4(O)C(O)C[C@]31C[C@@]2(C)O (stereo not given in full)	0.34	5.75
CCCCC(=O)O[C@@H]1C2CCC3[C@@](C)(O)C4CC(O)C(C)(C)C4(O)C(O)C[C@]31C[C@@]2(C)O (stereo not given in full)	0.17	6.41
CC(=O)O[C@@H]1C2CCC3[C@@](C)(O)C4CC(O)C(C)(C)C4(O)C(O)C[C@]31C[C@@]2(C)O (stereo not given in full)	1.3	6.31
CCC(=O)O[C@@H]1C2CCC3[C@@](C)(O)C4CC(O)C(C)(C)C4(O)C(O)C[C@]31C[C@@]2(C)O (stereo not given in full)	0.044	6.67
CC(C)(C)C(=O)O[C@@H]1C2CCC3[C@@](C)(O)C4CC(O)C(C)(C)C4(O)C(O)C[C@]31C[C@@]2(C)O (stereo not given in full)	0.36	5.78
CC1(C)C(O)CC2C1(O)C(O)C[C@]13C[C@@](C)(O)C(CCC1[C@@]2(C)O)[C@H]3OC(=O)CCCl (stereo not given in full)	0.17	6.96
CC1(C)[C@@H](O)C[C@@H]2[C@]1(O)[C@H](O)C[C@]13C[C@@](C)(O)[C@H](CCC1[C@@]2(C)O)[C@H]3O[C@H]1O[C@@H](CO)[C@H](O)[C@@H](O)[C@@H]1O (stereo not given in full)	< 6	<4
CC1(C)C(O)CC2C1(O)C(O)C[C@]13C[C@@](C)(O)C(CCC1[C@@]2(C)O)[C@H]3OC(=O)C1CCCCC1 (stereo not given in full)	0.31	6.17
CC1(C)C(O)CC2C1(O)C(O)C[C@]13C[C@@](C)(O)C(CCC1[C@@]2(C)O)[C@H]3O (stereo not given in full)	0.45	6.15
CCCCCCC(=O)O[C@@H]1C2CCC3[C@@](C)(O)C4CC(O)C(C)(C)C4(O)C(O)C[C@]31C[C@@]2(C)O (stereo not given in full)	–	5.32
CCCC(=O)O[C@@H]1C2CCC3[C@@](C)(O)C4CC(O)C(C)(C)C4(O)C(O)C[C@]31C[C@@]2(C)O (stereo not given in full)	0.12	6.81
CC1(C)C(O)CC2C1(O)C(O)C[C@]13C[C@@](C)(O)C(CCC1[C@@]2(C)O)[C@H]3OC(=O)c1ccccc1 (stereo not given in full)	1.35	5.79
CC(O)C(=O)O[C@@H]1C2CCC3[C@@](C)(O)C4CC(O)C(C)(C)C4(O)C(O)C[C@]31C[C@@]2(C)O (stereo not given in full)	0.08	6.54
